Data: ChEMBL document CHEMBL4428026, “Discovery of New Monocarbonyl Ligustrazine-Curcumin Hybrids for Intervention of Drug-Sensitive and Drug-Resistant Lung Cancer” (J Med Chem, 2016)
Active and inactive are the calls of the source. The rule behind the calls is not given here.

What was measured:
[1] = molecular target: ATP-dependent translocase ABCB1 (Homo sapiens, UniProt P08183); assay: Inhibition of P-gp ATPase activity in human A549/CDDP cells at 40 uM by luminescence assay (reference value: 706683 +/- 23554 RLU); type: cell-based
Chain of ATP-dependent translocase ABCB1 (P08183 whole entry): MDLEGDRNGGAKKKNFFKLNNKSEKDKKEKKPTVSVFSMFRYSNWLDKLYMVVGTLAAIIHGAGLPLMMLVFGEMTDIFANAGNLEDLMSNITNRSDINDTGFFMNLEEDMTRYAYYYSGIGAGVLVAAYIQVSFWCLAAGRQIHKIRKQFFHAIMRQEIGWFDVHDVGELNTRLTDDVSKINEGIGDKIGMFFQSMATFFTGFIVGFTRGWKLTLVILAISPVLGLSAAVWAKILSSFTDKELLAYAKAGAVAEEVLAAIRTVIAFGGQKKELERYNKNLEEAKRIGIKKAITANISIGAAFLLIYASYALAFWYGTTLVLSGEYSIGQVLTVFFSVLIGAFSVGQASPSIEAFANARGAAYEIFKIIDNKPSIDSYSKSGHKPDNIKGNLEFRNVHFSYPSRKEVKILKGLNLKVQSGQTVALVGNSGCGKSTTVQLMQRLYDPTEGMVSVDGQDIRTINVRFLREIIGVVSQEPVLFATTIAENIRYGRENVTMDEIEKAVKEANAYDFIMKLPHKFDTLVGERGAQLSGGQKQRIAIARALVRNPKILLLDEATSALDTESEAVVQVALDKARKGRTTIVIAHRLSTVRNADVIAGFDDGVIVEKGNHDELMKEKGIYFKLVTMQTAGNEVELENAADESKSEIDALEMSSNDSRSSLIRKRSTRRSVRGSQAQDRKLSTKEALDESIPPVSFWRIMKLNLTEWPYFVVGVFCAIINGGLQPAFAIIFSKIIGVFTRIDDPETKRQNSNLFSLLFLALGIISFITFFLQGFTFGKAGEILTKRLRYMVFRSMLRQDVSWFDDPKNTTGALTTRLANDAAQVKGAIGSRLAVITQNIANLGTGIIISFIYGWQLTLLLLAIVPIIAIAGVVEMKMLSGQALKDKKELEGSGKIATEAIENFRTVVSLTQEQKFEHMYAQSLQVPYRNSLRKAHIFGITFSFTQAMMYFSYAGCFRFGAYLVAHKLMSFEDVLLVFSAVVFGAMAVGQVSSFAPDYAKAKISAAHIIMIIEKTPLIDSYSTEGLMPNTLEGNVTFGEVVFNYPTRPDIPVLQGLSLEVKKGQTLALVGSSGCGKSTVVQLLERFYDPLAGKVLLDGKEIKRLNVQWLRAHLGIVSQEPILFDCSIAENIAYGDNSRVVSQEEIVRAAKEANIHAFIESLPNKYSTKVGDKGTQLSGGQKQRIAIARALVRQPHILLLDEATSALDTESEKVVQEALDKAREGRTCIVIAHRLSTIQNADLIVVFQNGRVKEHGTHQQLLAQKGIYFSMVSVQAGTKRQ

[2] = Acute toxicity in ICR mouse assessed as mortality at 450 mg/kg, ip; type: organism-based; conditions: in vivo
Summary of the method: (§1)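 Male and female ICR mice (7 weeks), randomized, 10 per group, given one intraperitoneal dose at 200, 250, 300, 350, 400 or 450 mg/kg. Animals were watched for abnormal behaviour and deaths up to two weeks. Deaths were tallied at 1 h, 4 h, day 3 and days 4-14, with survival on day 14. LD50 was calculated with 95% confidence limits.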

A549 [3] = assay: Induction of apoptosis in human A549 cells assessed as increase in cleaved caspase 3 level at 2.1 to 4.2 uM after 24 hrs by Western blot method; type: functional, cell-based
Summary of the method: (§2)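 Cells were plated at 1 × 10^6/well overnight, then treated 24 h with vehicle DMSO (0.1%, v/v) or compound (A549, 2.1 or 4.2 µM; A549/DDP, 0.6 or 1.2 µM). Lysis was at 4 °C. Lysates were run on SDS-PAGE (7.5% gel, 20 µg/lane) and immunoblotted with ECL detection; phospho-Akt Ser473 and phospho-ERK Thr202/Tyr204 were probed. Bands were normalized to GAPDH (TrxR, Trx) or β-actin. Three independent experiments were run.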

[4] = Acute toxicity in ICR mouse assessed as survival at 450 mg/kg, ip measured on day 14; type: organism-based; conditions: in vivo; summary of the method: as §1
[5] = Acute toxicity in ICR mouse assessed as survival at 350 mg/kg, ip measured on day 14; type: organism-based; conditions: in vivo; summary of the method: as §1
A549 [6] = assay: Effect on NFkappaB expression in human A549 cells at 2.1 to 4.2 uM after 24 hrs by Western blot method; type: functional, cell-based; summary of the method: as §2
[7] = molecular target: RAC-alpha serine/threonine-protein kinase (Homo sapiens) (UniProt P31749); assay: Inhibition of Akt phosphorylation in human A549/CDDP cells at 0.6 to 1.2 uM after 24 hrs by Western blot method; type: cell-based; summary of the method: as §2
Chain of RAC-alpha serine/threonine-protein kinase (Homo sapiens) (P31749 whole entry): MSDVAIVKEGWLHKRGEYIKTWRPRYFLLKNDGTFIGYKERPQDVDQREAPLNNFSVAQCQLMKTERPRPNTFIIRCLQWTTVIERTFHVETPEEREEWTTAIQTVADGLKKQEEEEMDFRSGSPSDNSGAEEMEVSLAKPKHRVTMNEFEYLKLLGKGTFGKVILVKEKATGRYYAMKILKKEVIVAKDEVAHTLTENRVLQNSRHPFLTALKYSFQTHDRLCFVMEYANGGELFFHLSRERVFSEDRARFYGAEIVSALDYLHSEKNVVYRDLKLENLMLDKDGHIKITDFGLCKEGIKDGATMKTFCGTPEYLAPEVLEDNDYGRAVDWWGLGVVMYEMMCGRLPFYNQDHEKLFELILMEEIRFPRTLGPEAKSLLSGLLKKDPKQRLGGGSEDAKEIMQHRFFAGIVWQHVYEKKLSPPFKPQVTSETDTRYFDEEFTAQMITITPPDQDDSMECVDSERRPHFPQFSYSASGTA

A549/CDDP = assay: Induction of ROS generation in human A549/CDDP cells 0.6 to 1.2 uM after 60 mins by DHE staining-based fluorescence assay in presence of NAC; type: functional, cell-based
[8] = Acute toxicity in ip dosed ICR mouse assessed as mortality measured up to 2 weeks; type: organism-based; conditions: in vivo; summary of the method: as §1
[9] = Acute toxicity in ICR mouse assessed as survival at 300 mg/kg, ip measured on day 14; type: organism-based; conditions: in vivo; summary of the method: as §1
Thioredoxin reductase = Thioredoxin reductase (Homo sapiens, UniProt Q16881+Q9NNW7+Q86VQ6); assay: Inhibition of thioredoxin reductase in human A549/CDDP cells by DTNB dye based microplate spectrophotometry; type: cell-based
Summary of the method: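 A549 or A549/DDP cells were treated with varying compound concentrations for 24 h, then harvested, homogenized and centrifuged. Protein (50 µg) was reacted in triplicate with NADPH and DTNB in TE buffer at 37 °C for 1 h, and TNB was read at 412 nm. Activity was taken from a purified-TrxR standard curve, and IC50 was derived.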

[10] = Antiproliferative activity against human SPC-A1 cells after 72 hrs by MTT assay; type: functional, cell-based; conditions: SPCA1, 72 h
Summary of the method: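 Cells (A549, A549/DDP, SPC-A-1, LTEP-G-2, non-tumor bronchial epithelial HBE) were exposed in triplicate to vehicle or compound for 72 h. MTT (5 mg/mL in PBS) was then added for 4 h, formazan was dissolved in DMSO, and absorbance was read at 570 nm. IC50 values were derived from viability.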

Compound: COc1cc(/C=C/C(=O)/C=C/c2nc(C)c(C)nc2C)ccc1O
- Activity [1]: 761592 RLU
- Activity [2]: Toxic
- Activity (A549 [3]): Active
- survival at 14 day [4]: 0%
- survival at 14 day [5]: 30%
- Activity (A549 [6]): inactive
- inhibition [7]: Active
- Activity (A549/CDDP): inactive
- LD50 at 336 h [8]: 285 mg/kg
- survival at 14 day [9]: 50%
- IC50 (Thioredoxin reductase): 1.22 µM
- IC50 [10]: 3.12 µM
